Several values for one entry are separate records, joined by “and”; a condition that tells them apart may be missing. Equal entries are not always repeated.
Tested on: U2OS
Experiment: Multiplex assay against U2OS
Type: toxicity, cell-based
Settings: human, number of replicates 2
Outline: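 Hoechst33342, BioTracker Green Microtubule Cytoskeleton Dye, MitoTracker Red and Annexin V Alexa Fluor 680 were added to live cells at seeding, and imaging on a CQ1 microscope at 37°C and 5% CO2 followed compound addition. Gating by CellPathfinder machine learning separated cells into Hoechst high-intensity objects or normal cells, then normal cells into healthy, pyknosed or fragmented nuclei, then pyknosed cells into mitotic or apoptotic. Per cents of healthy-nucleus cells are reported for the tubulin, mitochondrial-mass and membrane-permeability phenotypes.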

[1] = 12 h, 1 µM, compound concentration 1 uM
[2] = 12 h, 10 µM, compound concentration 10 uM
[3] = 24 h, 1 µM, compound concentration 1 uM
[4] = 24 h, 10 µM, compound concentration 10 uM
[5] = 48 h, 1 µM, compound concentration 1 uM
[6] = 48 h, 10 µM, compound concentration 10 uM

COc1ccc(CC[C@@H](OC(=O)[C@@H]2CCCCN2C(=O)[C@H](c2cc(OC)c(OC)c(OC)c2)C2CCCCC2)c2cccc(OCCN3CCOCC3)c2)cc1OC
Population Apoptotic (%) [1]: 66% and 51% | Population Fragmented Nuclei (%) [1]: 10% and 3% | Population Healthy Nuclei (%) [1]: 64% and 82% | Population Hoechst High Intensity Objects (%) [1]: 0% | Population Membrane Permeable-Phenotype (%) [1]: 33% and 21% | Population Mitochondria Different-Phenotype (%) [1]: 16% and 37% | Population Mitotic Cells (%) [1]: 33% and 48% | Population Normal (%) [1]: 100% and 99% | Population Pyknosed Nuclei (%) [1]: 24% and 13% | Population Tubulin-Different-Phenotype (%) [1]: 45% and 43% | Population Apoptotic (%) [2]: 100% and 70% | Population Healthy Nuclei (%) [2]: 56% and 81% | Population Hoechst High Intensity Objects (%) [2]: 2% and 0% | Population Membrane Permeable-Phenotype (%) [2]: 82% and 57% | Population Mitochondria Different-Phenotype (%) [2]: 47% and 40% | Population Normal (%) [2]: 97% and 99% | Population Pyknosed Nuclei (%) [2]: 14% | Population Tubulin-Different-Phenotype (%) [2]: 100% and 98% | Population Apoptotic (%) [3]: 60% and 75% | Population Fragmented Nuclei (%) [3]: 11% and 3% | Population Healthy Nuclei (%) [3]: 65% and 77% | Population Hoechst High Intensity Objects (%) [3]: 0% | Population Membrane Permeable-Phenotype (%) [3]: 21% and 18% | Population Mitotic Cells (%) [3]: 40% and 24% | Population Normal (%) [3]: 100% | Population Pyknosed Nuclei (%) [3]: 23% and 18% | Population Tubulin-Different-Phenotype (%) [3]: 28% and 35% | Population Apoptotic (%) [4]: 73% and 96% | Population Fragmented Nuclei (%) [4]: 22% and 9% | Population Healthy Nuclei (%) [4]: 43% and 67% | Population Hoechst High Intensity Objects (%) [4]: 0% | Population Membrane Permeable-Phenotype (%) [4]: 89% and 86% | Population Mitochondria Different-Phenotype (%) [4]: 42% and 39% | Population Normal (%) [4]: 100% and 99% | Population Pyknosed Nuclei (%) [4]: 34% and 23% | Population Tubulin-Different-Phenotype (%) [4]: 100% and 99% | Population Apoptotic (%) [5]: 57% and 87% | Population Fragmented Nuclei (%) [5]: 10% and 3% | Population Healthy Nuclei (%) [5]: 55% and 75% | Population Hoechst High Intensity Objects (%) [5]: 0% | Population Membrane Permeable-Phenotype (%) [5]: 9% and 12% | Population Mitochondria Different-Phenotype (%) [5]: 15% and 37% | Population Normal (%) [5]: 100% and 99% | Population Pyknosed Nuclei (%) [5]: 35% and 21% | Population Tubulin-Different-Phenotype (%) [5]: 24% and 37% | Population Apoptotic (%) [6]: 96% and 91% | Population Fragmented Nuclei (%) [6]: 22% and 10% | Population Healthy Nuclei (%) [6]: 25% and 51% | Population Hoechst High Intensity Objects (%) [6]: 4% and 1% | Population Membrane Permeable-Phenotype (%) [6]: 91% | Population Mitochondria Different-Phenotype (%) [6]: 33% and 42% | Population Mitotic Cells (%) [6]: 4% and 8% | Population Normal (%) [6]: 96% and 98% | Population Pyknosed Nuclei (%) [6]: 52% and 37% | Population Tubulin-Different-Phenotype (%) [6]: 100%

O=C1NC(=O)C(c2ccccc2[N+](=O)[O-])=C1Nc1ccc(O)c(Cl)c1
Population Apoptotic (%) [1]: 100% and 38% | Population Fragmented Nuclei (%) [1]: 12% and 5% | Population Healthy Nuclei (%) [1]: 80% and 83% | Population Hoechst High Intensity Objects (%) [1]: 0% | Population Membrane Permeable-Phenotype (%) [1]: 0% and 1% | Population Mitochondria Different-Phenotype (%) [1]: 0% | Population Normal (%) [1]: 100% | Population Pyknosed Nuclei (%) [1]: 8% and 10% | Population Tubulin-Different-Phenotype (%) [1]: 85% and 90% | Population Apoptotic (%) [2]: 80% and 37% | Population Fragmented Nuclei (%) [2]: 9% and 5% | Population Healthy Nuclei (%) [2]: 68% and 83% | Population Hoechst High Intensity Objects (%) [2]: 0% and 3% | Population Membrane Permeable-Phenotype (%) [2]: 6% and 3% | Population Mitochondria Different-Phenotype (%) [2]: 6% and 0% | Population Normal (%) [2]: 100% and 96% | Population Pyknosed Nuclei (%) [2]: 22% and 10% | Population Tubulin-Different-Phenotype (%) [2]: 73% and 92% | Total Cell Count [2]: 22 | Population Apoptotic (%) [3]: 40% and 37% | Population Healthy Nuclei (%) [3]: 67% and 86% | Population Hoechst High Intensity Objects (%) [3]: 0% | Population Membrane Permeable-Phenotype (%) [3]: 4% and 2% | Population Mitochondria Different-Phenotype (%) [3]: 0% | Population Mitotic Cells (%) [3]: 60% and 62% | Population Normal (%) [3]: 100% | Population Pyknosed Nuclei (%) [3]: 14% and 10% | Population Tubulin-Different-Phenotype (%) [3]: 73% and 92% | Population Apoptotic (%) [4]: 66% and 31% | Population Fragmented Nuclei (%) [4]: 8% and 5% | Population Healthy Nuclei (%) [4]: 73% and 84% | Population Hoechst High Intensity Objects (%) [4]: 0% | Population Membrane Permeable-Phenotype (%) [4]: 4% and 1% | Population Mitochondria Different-Phenotype (%) [4]: 4% and 0% | Population Mitotic Cells (%) [4]: 33% and 68% | Population Normal (%) [4]: 100% and 99% | Population Pyknosed Nuclei (%) [4]: 17% and 10% | Population Tubulin-Different-Phenotype (%) [4]: 84% and 95% | Population Apoptotic (%) [5]: 71% and 55% | Population Fragmented Nuclei (%) [5]: 9% and 3% | Population Healthy Nuclei (%) [5]: 80% and 90% | Population Hoechst High Intensity Objects (%) [5]: 0% | Population Membrane Permeable-Phenotype (%) [5]: 1% | Population Mitochondria Different-Phenotype (%) [5]: 0% | Population Mitotic Cells (%) [5]: 28% and 44% | Population Normal (%) [5]: 100% | Population Pyknosed Nuclei (%) [5]: 10% and 5% | Population Tubulin-Different-Phenotype (%) [5]: 86% and 93% | Population Apoptotic (%) [6]: 22% and 31% | Population Fragmented Nuclei (%) [6]: 5% and 7% | Population Healthy Nuclei (%) [6]: 77% and 85% | Population Hoechst High Intensity Objects (%) [6]: 0% and 2% | Population Membrane Permeable-Phenotype (%) [6]: 2% and 0% | Population Mitochondria Different-Phenotype (%) [6]: 2% and 0% | Population Mitotic Cells (%) [6]: 77% and 68% | Population Normal (%) [6]: 100% and 97% | Population Pyknosed Nuclei (%) [6]: 16% and 7% | Population Tubulin-Different-Phenotype (%) [6]: 92% and 98%

Source: ChEMBL document CHEMBL5303300, “EUbOPEN Chemogenomics Library - Multiplex” (2023)
